Measurements reported in PMC9476207 (ACS Omega, 2022).

Legend:
[1] = tested on: NCI-H522; test: NCI-60 single-dose antiproliferative screen; assay type: cell-based; conditions: Homo sapiens, NCI-H522, 48 h, read-out: growth percent
Method in brief: (§1)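 NCI-60 protocol. Lines were grown in RPMI 1640 with 5% FBS and 2 mM L-glutamine, plated and incubated 24 h at 37 °C; time-zero plates were TCA-fixed. The test compound was dissolved in DMSO, diluted in medium with 50 μg/mL gentamicin and given once at a final 10^-5 M (DMSO control) for 48 h. Cells were fixed with cold TCA (1 h, 4 °C) and stained with 0.4% SRB in 1% acetic acid for 10 min. Dye was dissolved in 10 mM Trizma base and read at 515 nm. Growth percent was calculated from time-zero, test and control ODs.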

[2] = tested on: SK-OV-3; test: NCI-60 single-dose antiproliferative screen; assay type: cell-based; conditions: Homo sapiens, SK-OV-3, 48 h, read-out: growth percent
Method in brief: (§2)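 Cells grown in RPMI 1640 with 5% FBS and 2 mM L-glutamine, plated and held 24 h at 37 °C; time-zero plates TCA-fixed. DMSO stocks were diluted in gentamicin-containing medium to a final 10^-5 M, with a DMSO-only control. Exposure 48 h, 5% CO2. Adherent cells TCA-fixed 1 h at 4 °C, stained with 0.4% SRB, solubilised in 10 mM Trizma base, read at 515 nm. Growth percent derived from ODtzero, ODtest and ODctrl.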

[3] = tested on: SR; test: NCI-60 single-dose antiproliferative screen; assay type: cell-based; conditions: Homo sapiens, 48 h, read-out: growth percent
Method in brief: as §2

[4] = tested on: MOLT-4; test: NCI-60 single-dose antiproliferative screen; assay type: cell-based; conditions: Homo sapiens, MOLT-4, 48 h, read-out: growth percent
Method in brief: as §1

[5] = tested on: HOP-62; test: NCI-60 single-dose antiproliferative screen; assay type: cell-based; conditions: Homo sapiens, HOP-62, 48 h, read-out: growth percent
Method in brief: as §1

[6] = tested on: MALME-3M; test: NCI-60 single-dose antiproliferative screen; assay type: cell-based; conditions: Homo sapiens, 48 h, read-out: growth percent
Method in brief: as §1

[7] = tested on: K-562; test: NCI-60 single-dose antiproliferative screen; assay type: cell-based; conditions: Homo sapiens, K562, 48 h, read-out: growth percent
Method in brief: as §1

[8] = tested on: SF-295; test: NCI-60 single-dose antiproliferative screen; assay type: cell-based; conditions: Homo sapiens, SF-295, 48 h, read-out: growth percent
Method in brief: as §1

[9] = tested on: MDA-MB-468; test: NCI-60 single-dose antiproliferative screen; assay type: cell-based; conditions: Homo sapiens, MDA-MB-468, 48 h, read-out: growth percent
Method in brief: as §1

[10] = tested on: SNB-19; test: NCI-60 single-dose antiproliferative screen; assay type: cell-based; conditions: Homo sapiens, SNB-19, 48 h, read-out: growth percent
Method in brief: as §2

[11] = tested on: T-47D; test: NCI-60 single-dose antiproliferative screen; assay type: cell-based; conditions: Homo sapiens, T47D, 48 h, read-out: growth percent
Method in brief: as §2

[12] = tested on: SK-MEL-28; test: NCI-60 single-dose antiproliferative screen; assay type: cell-based; conditions: Homo sapiens, SK-MEL-28, 48 h, read-out: growth percent
Method in brief: as §2

[13] = tested on: 786-0; test: NCI-60 single-dose antiproliferative screen; assay type: cell-based; conditions: Homo sapiens, 786-0, 48 h, read-out: growth percent
Method in brief: as §1

[14] = tested on: OVCAR-5; test: NCI-60 single-dose antiproliferative screen; assay type: cell-based; conditions: Homo sapiens, OVCAR-5, 48 h, read-out: growth percent
Method in brief: as §1

[15] = tested on: HS 578T; test: NCI-60 single-dose antiproliferative screen; assay type: cell-based; conditions: Homo sapiens, 48 h, read-out: growth percent
Method in brief: as §1

[16] = tested on: A549/ATCC; test: NCI-60 single-dose antiproliferative screen; assay type: cell-based; conditions: Homo sapiens, A549, 48 h, read-out: growth percent
Method in brief: as §1

[17] = tested on: NCI/ADR-RES; test: NCI-60 single-dose antiproliferative screen; assay type: cell-based; conditions: Homo sapiens, 48 h, read-out: growth percent
Method in brief: as §1

[18] = tested on: EKVX; test: NCI-60 single-dose antiproliferative screen; assay type: cell-based; conditions: Homo sapiens, 48 h, read-out: growth percent
Method in brief: as §1

[19] = tested on: HCC-2998; test: NCI-60 single-dose antiproliferative screen; assay type: cell-based; conditions: Homo sapiens, HCC 2998, 48 h, read-out: growth percent
Method in brief: as §1

[20] = tested on: NCI-H460 cells; test: Wound healing assay; assay type: cell-based, human
[21] = tested on: NCI-H460 cells; test: Colony-forming ability; assay type: cell-based, human
[22] = tested on: MDA-MB-231 ATCC; test: NCI-60 single-dose antiproliferative screen; assay type: cell-based; conditions: Homo sapiens, MDA-MB-231, 48 h, read-out: growth percent
Method in brief: as §1

[23] = tested on: HL-60(TB); test: NCI-60 single-dose antiproliferative screen; assay type: cell-based; conditions: Homo sapiens, HL-60, 48 h, read-out: growth percent
[24] = tested on: A498; test: NCI-60 single-dose antiproliferative screen; assay type: cell-based; conditions: Homo sapiens, A498, 48 h, read-out: growth percent
Method in brief: as §1

[25] = tested on: ACHN; test: NCI-60 single-dose antiproliferative screen; assay type: cell-based; conditions: Homo sapiens, 48 h, read-out: growth percent
Method in brief: as §1

SMILES | activity at 10 µM [1] | activity at 10 µM [2] | activity at 10 µM [3] | activity at 10 µM [4] | activity at 10 µM [5] | activity at 10 µM [6] | activity at 10 µM [7] | activity at 10 µM [8] | activity at 10 µM [9] | activity at 10 µM [10] | activity at 10 µM [11] | activity at 10 µM [12] | activity at 10 µM [13] | activity at 10 µM [14] | activity at 10 µM [15] | activity at 10 µM [16] | activity at 10 µM [17] | activity at 10 µM [18] | activity at 10 µM [19] | activity at 10 µM [22] | also measured
COc1cc(CNC(=O)CCCC/C=C/C(C)C)ccc1OCc1cn(-c2ccc(C#N)cc2)nn1 [14j, (E)-N-(4-((1-(4-Cyanophenyl)-1H-1,2,3-triazol-4-yl)methoxy)-3-methoxybenzyl)-8-methylnon-6-enamide] | 88.2% | 88.2% | 76.3% | 88.4% | 103% | 102% | 75.4% | 102% | 74.9% | 81.9% | 76.8% | 105% | 91.7% | 95.3% | 95% | 84.8% | 79.7% | 90.8% | 94.5% | 90.8% | migration capacity (wound healing) [20]: moderate wound healing; colony-forming ability [21]: inhibited the colony-forming ability
COc1cc(CNC(=O)C[C@H](C)CCC=C(C)C)ccc1OCc1cn(-c2ccc(Cl)cc2)nn1 [18b, (R)-N-(4-((1-(4-Chlorophenyl)-1H-1,2,3-triazol-4-yl)methoxy)-3-methoxybenzyl)-3,7-dimethyloct-6-enamide] | 62.9% | 72.1% | 65.8% | 71.7% | 61.5% | 68.3% | 53.5% | 55.5% | 41.3% | 78.6% | 52.5% | 87% | 84.3% | 80.7% | 71.4% | 57.1% | 48% | 75.3% | 75.9% | 59.6% | activity at 10 µM [23]: 87.8%; activity at 10 µM [24]: 98.9%; activity at 10 µM [25]: 44.8%
COc1cc(CNC(=O)CCCC/C=C/C(C)C)ccc1OCc1cn(-c2ccccc2Cl)nn1 [14c, (E)-N-(4-((1-(2-Chlorophenyl)-1H-1,2,3-triazol-4-yl)methoxy)-3-methoxybenzyl)-8-methylnon-6-enamide] | 64.5% | 91.3% | 68.5% | 81% | 82% | 107% | 76.8% | 99.4% | 88.2% | 89.7% | 74.3% | 106% | 93.8% | 104% | 97.2% | 84.3% | 92% | 82.1% | 110% | 80.8% | activity at 10 µM [25]: 74.1%
COc1cc(CNC(=O)CCCC/C=C/C(C)C)ccc1OCc1cn(-c2ccc(C)c(C)c2)nn1 [14p, (E)-N-(4-((1-(3,4-Dimethylphenyl)-1H-1,2,3-triazol-4-yl)methoxy)-3-methoxybenzyl)-8-methylnon-6-enamide] | 80.7% | 98.6% | 58.2% | 78.5% | 97.4% | 107% | 74.6% | 88.8% | 71.8% | 95.8% | 73.2% | 112% | 99.8% | 107% | 90.7% | 82.2% | 80.6% | 79.3% | 101% | 89.3% | activity at 10 µM [25]: 68.5%
